Source: ChEMBL document CHEMBL3526048, “In vitro metabolism of rivoglitazone, a novel peroxisome proliferator-activated receptor γ agonist, in rat, monkey, and human liver microsomes and freshly isolated hepatocytes” (Drug Metab Dispos, 2011)

Columns and labels:
[1] = molecular target: T1, UDP-glucuronosyltransferase 1A1 (Homo sapiens, UniProt P22309); test: (§1) Activity of human UGT1A1 expressed in microsomes isolated from baculovirus infected insect cell assessed as enzyme-mediated (2S,3S,4S,5R,6R)-6-((1-carboxy-2-(4-((6-methoxy-1-methyl-1H-benzo[d]imidazol-2-yl)methoxy)phenyl)ethylthio)carbonylamino)-3,4,5-trihydroxytetrahydro-2H-pyran-2-carboxylic acid formation at 20 uM after 4 hrs by radio-HPLC/LC-MS/MS analysis in presence of UDPGA; format: ADME
T1 sequence (P22309 whole entry): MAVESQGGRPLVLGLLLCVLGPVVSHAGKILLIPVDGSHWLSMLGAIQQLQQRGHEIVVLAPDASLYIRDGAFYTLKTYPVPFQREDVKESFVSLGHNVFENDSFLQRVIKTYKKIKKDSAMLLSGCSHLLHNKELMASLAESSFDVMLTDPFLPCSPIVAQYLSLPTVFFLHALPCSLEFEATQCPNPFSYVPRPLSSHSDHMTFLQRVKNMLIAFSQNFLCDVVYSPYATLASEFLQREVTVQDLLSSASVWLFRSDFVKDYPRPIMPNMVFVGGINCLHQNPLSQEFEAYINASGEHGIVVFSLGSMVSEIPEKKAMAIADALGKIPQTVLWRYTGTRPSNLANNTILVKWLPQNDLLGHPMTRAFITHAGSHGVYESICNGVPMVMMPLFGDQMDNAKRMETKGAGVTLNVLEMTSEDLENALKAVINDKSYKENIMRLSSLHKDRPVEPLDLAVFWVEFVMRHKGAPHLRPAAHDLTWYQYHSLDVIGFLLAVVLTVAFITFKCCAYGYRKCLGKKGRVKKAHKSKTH
Method in brief: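 Alamethicin (50 μg/mg protein, 15 min on ice) pretreated expressed human UGT microsomes (1 mg/ml protein) from baculovirus-infected insect cells. Incubation with [¹⁴C]rivoglitazone (20 μM) in 100 mM Tris-HCl (pH 7.5) with 10 mM MgCl₂, started by 5 mM UDPGA, 4 h at 37°C with shaking. UGT insect-cell control supersomes were run alongside. Acetonitrile stop, concentrated supernatant analysed by radio-HPLC, LC-MS and LC-MS/MS.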

[2] = molecular target: T2, UDP-glucuronosyltransferase 2B17 (Homo sapiens, UniProt O75795); test: Activity of human UGT2B17 expressed in microsomes isolated from baculovirus infected insect cell assessed as enzyme-mediated 2-mercapto-3-(4-((6-methoxy-1-methyl-1H-benzo[d]imidazol-2-yl)methoxy)phenyl)propanoic acid formation at 20 uM after 4 hrs by radio-HPLC/LC-MS/MS analysis in presence of UDPGA; format: ADME
T2 sequence (O75795 whole entry): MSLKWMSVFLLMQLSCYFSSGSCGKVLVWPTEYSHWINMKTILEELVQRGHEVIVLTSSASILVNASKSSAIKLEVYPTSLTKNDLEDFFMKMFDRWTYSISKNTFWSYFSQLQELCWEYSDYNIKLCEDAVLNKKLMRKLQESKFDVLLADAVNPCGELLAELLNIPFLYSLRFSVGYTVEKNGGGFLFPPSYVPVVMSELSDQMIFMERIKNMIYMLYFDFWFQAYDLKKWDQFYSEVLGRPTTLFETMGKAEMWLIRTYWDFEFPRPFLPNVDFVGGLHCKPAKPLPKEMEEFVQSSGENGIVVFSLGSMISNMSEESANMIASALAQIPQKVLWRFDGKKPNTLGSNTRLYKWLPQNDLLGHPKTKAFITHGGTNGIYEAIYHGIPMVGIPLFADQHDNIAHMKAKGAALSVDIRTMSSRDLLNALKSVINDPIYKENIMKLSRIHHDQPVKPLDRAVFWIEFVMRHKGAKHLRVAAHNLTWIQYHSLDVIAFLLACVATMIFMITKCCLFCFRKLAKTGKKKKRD

[3] = Drug metabolism in rat hepatocytes assessed as formation of 5-(4-((6-methoxy-1H-benzo[d]imidazol-2-yl)methoxy)benzyl)thiazolidine-2,4-dione at 30 uM after 3 hrs by radio-HPLC/LC-MS/MS analysis in presence of NADPH-generating system and NADPH-generating system/SAM; format: ADME, cell-based, Hepatocyte
[4] = Drug metabolism in rat hepatocytes assessed as formation of 5-hydroxy-5-(4-((6-methoxy-1-methyl-1H-benzo[d]imidazol-2-yl)methoxy)benzyl)thiazolidine-2,4-dione at 30 uM after 3 hrs by radio-HPLC/LC-MS/MS analysis in presence of NADPH-generating system and NADPH-generating system/SAM; format: ADME, cell-based, Hepatocyte
[5] = Drug metabolism in rat hepatocytes assessed as formation of 5-(4-((6-hydroxy-1-methyl-1H-benzo[d]imidazol-2-yl)methoxy)benzyl)thiazolidine-2,4-dione at 30 uM after 3 hrs by radio-HPLC/LC-MS/MS analysis in presence of NADPH-generating system and NADPH-generating system/SAM; format: ADME, cell-based, Hepatocyte
Cytochrome P450 2C8 = molecular target: T3, Cytochrome P450 2C8 (Homo sapiens, UniProt P10632); test: as §1, with “human CYP2C8” for “human UGT1A1”, “after 2” for “after 4”, “of NADPH-generating system/SAM” for “of UDPGA”; format: ADME
T3 sequence (P10632 whole entry): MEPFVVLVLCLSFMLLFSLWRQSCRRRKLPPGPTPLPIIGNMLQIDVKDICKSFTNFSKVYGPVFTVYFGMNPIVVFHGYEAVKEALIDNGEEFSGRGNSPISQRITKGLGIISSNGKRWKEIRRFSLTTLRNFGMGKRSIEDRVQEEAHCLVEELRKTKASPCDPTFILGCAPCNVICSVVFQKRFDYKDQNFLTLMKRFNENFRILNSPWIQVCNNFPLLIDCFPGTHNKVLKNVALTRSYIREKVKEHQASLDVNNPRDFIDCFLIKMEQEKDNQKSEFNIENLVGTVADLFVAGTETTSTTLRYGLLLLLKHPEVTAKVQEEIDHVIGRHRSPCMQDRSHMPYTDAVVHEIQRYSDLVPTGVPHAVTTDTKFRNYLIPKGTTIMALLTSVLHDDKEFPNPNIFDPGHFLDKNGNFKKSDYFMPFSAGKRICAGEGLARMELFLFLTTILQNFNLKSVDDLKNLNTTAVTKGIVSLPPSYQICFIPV

Cytochrome P450 2D6 = Cytochrome P450 2D6 (Homo sapiens, UniProt P10635); test: Activity of human CYP2D6 expressed in microsomes isolated from baculovirus infected insect cell assessed as enzyme-mediated 5-(4-((6-methoxy-1H-benzo[d]imidazol-2-yl)methoxy)benzyl)thiazolidine-2,4-dione formation at 20 uM after 2 hrs by radio-HPLC/LC-MS/MS analysis in presence of NADPH-generating system and NADPH-generating system/SAM; format: ADME
Cytochrome P450 2C9 [6] = molecular target: T4, Cytochrome P450 2C9 (Homo sapiens, UniProt P11712); test: Activity of human CYP2C9 expressed in microsomes isolated from baculovirus infected insect cell assessed as enzyme-mediated 2-mercapto-3-(4-((6-methoxy-1-methyl-1H-benzo[d]imidazol-2-yl)methoxy)phenyl)propanamide formation at 20 uM after 2 hrs by radio-HPLC/LC-MS/MS analysis in presence of NADPH-generating system and NADPH-generating system/SAM; format: ADME
Cytochrome P450 2C9 [7] = molecular target: T4, Cytochrome P450 2C9; test: Activity of human CYP2C9 expressed in microsomes isolated from baculovirus infected insect cell assessed as enzyme-mediated 3-(4-((6-methoxy-1-methyl-1H-benzo[d]imidazol-2-yl)methoxy)phenyl)-2-(methylsulfinyl)propanamide formation at 20 uM after 2 hrs by radio-HPLC/LC-MS/MS analysis in presence of NADPH-generating system/SAM; format: ADME
[8] = Retention time of the compound by LC-MS/MS analysis; format: physicochemical
Method in brief: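 LC-MS/MS used a YMC-Pack ODS-A column (1.5 × 150 mm, 5 μm) at 30°C, 0.1 ml/min. Mobile phase was water and acetonitrile, each with 0.01% TFA. Gradient: 12→60% B over 30 min, →90% B over 5 min, hold 5 min. Detection was UV 220 nm with positive ESI Q-TOF (capillary 3300 V, cone 45 V), collision energy 20 eV and xenon as collision gas.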

T4 sequence (P11712 whole entry): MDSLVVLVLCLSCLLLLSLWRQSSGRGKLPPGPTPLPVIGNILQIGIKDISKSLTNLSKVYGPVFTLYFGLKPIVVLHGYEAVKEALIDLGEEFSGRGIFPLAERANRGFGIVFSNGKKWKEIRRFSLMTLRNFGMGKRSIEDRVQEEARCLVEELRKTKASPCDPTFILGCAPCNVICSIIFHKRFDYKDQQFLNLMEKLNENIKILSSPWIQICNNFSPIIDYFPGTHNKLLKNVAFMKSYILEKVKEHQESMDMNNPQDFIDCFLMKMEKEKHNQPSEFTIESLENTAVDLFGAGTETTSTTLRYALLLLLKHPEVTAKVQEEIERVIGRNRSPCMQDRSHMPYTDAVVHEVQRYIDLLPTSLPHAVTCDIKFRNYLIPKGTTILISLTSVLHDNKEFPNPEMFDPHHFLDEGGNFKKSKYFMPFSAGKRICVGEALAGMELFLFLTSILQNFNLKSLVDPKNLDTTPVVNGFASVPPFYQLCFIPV
Cytochrome P450 2D6, sequence (P10635 whole entry): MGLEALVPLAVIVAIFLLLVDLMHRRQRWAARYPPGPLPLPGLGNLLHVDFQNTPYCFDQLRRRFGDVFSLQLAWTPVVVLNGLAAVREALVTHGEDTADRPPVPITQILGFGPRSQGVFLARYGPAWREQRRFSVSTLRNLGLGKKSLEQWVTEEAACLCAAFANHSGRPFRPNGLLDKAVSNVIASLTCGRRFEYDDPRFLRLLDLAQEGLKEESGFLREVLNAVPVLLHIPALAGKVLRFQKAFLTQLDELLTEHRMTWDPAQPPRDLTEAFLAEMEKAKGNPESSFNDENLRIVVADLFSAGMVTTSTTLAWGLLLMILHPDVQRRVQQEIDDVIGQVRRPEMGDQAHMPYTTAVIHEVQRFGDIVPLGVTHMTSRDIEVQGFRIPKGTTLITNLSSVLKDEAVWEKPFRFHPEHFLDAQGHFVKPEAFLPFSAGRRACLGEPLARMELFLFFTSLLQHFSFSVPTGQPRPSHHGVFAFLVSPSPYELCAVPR

| Drug metabolism [1] | Drug metabolism [2] | Drug metabolism [3] | Drug metabolism [4] | Drug metabolism [5] | Drug metabolism (Cytochrome P450 2C8) | Drug metabolism (Cytochrome P450 2D6) | Drug metabolism (Cytochrome P450 2C9 [6]) | Drug metabolism (Cytochrome P450 2C9 [7]) | Retention_time [8] | SMILES |
| --- | --- | --- | --- | --- | --- | --- | --- | --- | --- | --- |
| metabolite_not_detected | metabolite_not_detected | metabolite_detected | metabolite_detected | metabolite_detected | metabolite_not_detected | metabolite_detected | metabolite_detected | metabolite_not_detected |  | COc1ccc2nc(COc3ccc(C[14CH]4SC(=O)NC4=O)cc3)n(C)c2c1.Cl (racemic) |
|  |  |  |  |  |  |  |  |  | 23.9 min | COc1ccc2nc(COc3ccc(CC(S)C(=O)O)cc3)n(C)c2c1 (stereo not given) |
